High-throughput results as filed in PubChem BioAssay.
CHT block = inhibits the human high affinity choline transporter; hit rate 0.86% among 310,000; CHT-expressing cells, membrane potential dye, choline response; hits give low values; B-score at 10 µM; AID 488975;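 active means B-score over 3 SD under the library average, and starting fluorescence ratio not unusually high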;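 further: choline stimulus applied at its EC90 after an EC20 pre-addition; B-score computed on integrated fluorescence ratio after choline addition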
Cl transport mod = modulators of human KCC2 chloride dependent transport; Q9H2X9; KCC2 cells, thallium flux FluoZin-2 fluorescence; B-score of Tl+ flux slope (higher = more flux/activation; lower = inhibition) at 10 µM; hit rate 2.2% among 190,000; AID 1456;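 active means thallium flux slope and its plate-corrected score both differing from the plate sample mean at a set confidence after two filtering rounds, in either direction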;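 further: slope of fluorescence scaled to starting intensity during 10 to 20 s after thallium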
Rad51 HR inh = Rad51 (human) homologous recombination inhibition; Q06609; hRad51 DNA strand exchange, fluorescence dequenching; inhibition, % at 10 µM; hit rate 0.085% among 200,000;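 active means inhibition above 40% at the single screening dose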;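 further: 0% = DMSO control wells and 100% = blanks with heterologous ssDNA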
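System: hRad51 filaments on single-stranded DNA; reagent: Fluorescein- and BHQ1-tagged 47-mer duplex; compound dosing: one concentration, 10 µM final; timing: filaments 15 min 37 °C, then compound 30 min; measured by: fluorescein emission 520 nm, excitation 485 nm; benchmarks: per-plate controls and blanks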
CHT allo act = human CHT allosteric activation. CHT-expressing cells, membrane potential dye, choline EC20; hits give high values; LV-AA mutant CHT in HEK293 cells. Q9GZV3. B-score at 10 µM. hit rate 0.49% among 310,000. AID 488977;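 active means initial fluorescence not abnormally high and integrated response B-score, plate-corrected, over 3 SD above library mean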
CHT act confirm = human CHT activation, confirmatory screen; activation, % at 10 µM; shares compounds with CHT allo act; hit rate 91% among 2,500; CHT-expressing cells, membrane potential dye fluorescence (FDSS); % of choline EC20–EC90 response window; HEK293 expressing CHT LV-AA mutant; choline added at its EC20;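 active means primary screen active, with duplicate mean activation above negative control mean plus 3 SD, cut at about 11% in these data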
HEK293 MP dye = CHT activator counter-screen hit in parental HEK293 cells | shares compounds with CHT allo act | membrane potential dye fluorescence (FDSS); measured after EC20 choline addition | ratio readout change at 10 µM, hits read low | hit rate 62% among 2,500;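 active means duplicate-averaged ratio beyond 3 SD from buffer wells, up or down, though filed actives are nearly all decreases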
Starred values were filed as active, the others as inactive; i = inactive; nt = no result given. Only some compounds are listed: those with a hit (about 2.6% of all), similar ones and a draw of the others.

SMILES	CHT block	Cl transport mod	Rad51 HR inh	CHT allo act	CHT act confirm	HEK293 MP dye
C=CCNC(=O)c1ccc2c3n(nc2c1)-c1ccc(Cl)cc1CO3	i	nt	-0.9	6.46*	15.4*	-20.4*
Cc1[nH]n(-c2ccccc2)c(=O)c1C=NCC1CCCO1 (stereo unspecified)	i	0.386	4.1	i	nt	nt
CCC(C)[C@H](NC(=O)N1CC(=O)Nc2ccccc21)C(=O)N[C@H](C(=O)O)c1ccccc1 (stereo partly specified)	i	nt	nt	i	nt	nt
CN1/C(=C\C(=S)NC(=O)c2ccc([N+](=O)[O-])cc2)C(C)(C)c2ccccc21	i	0.811	-8.4	i	nt	nt
CCCN(CCC)CCCNC(=S)Nc1ccc2nc(N3CCN(C)CC3)cc(C)c2c1	i	1.35	20.2	i	52.0*	-26.7*
Cc1cc(C(=O)NNc2c(Cl)cccc2Cl)n(C(C)(C)C)n1	i	nt	21.7	i	nt	nt
CCN1CCS/C1=C/C=C/C1=[N+](CC)CCS1	i	0.448	-7.5	6.9*	45.5*	-31.1*
Nc1c2c(nc3ccccc13)CSCC2	i	nt	nt	6.33*	53.8*	-55*
COc1ccc(NC(=O)CSc2nnc(-c3ccncc3)n2C)cc1	i	0.498	2.7	i	nt	nt
Cc1sc2nc(CN3CCCC3)nc(Cl)c2c1C	i	-0.184	-1.4	i	52.1*	i
CCCc1cc(CNC(=O)C2CCC(=O)N(Cc3ccccc3F)C2)on1 (stereo unspecified)	i	nt	nt	i	nt	nt
CCOc1ccc(C(=O)NNC(=O)C2CC(=O)N(c3ccc(C)cc3)C2)cc1 (stereo unspecified)	i	nt	nt	i	nt	nt
Cc1cc(C)nc(/N=C(\N)N2CCCCC2)n1	i	-0.265	-95.9	6.89*	52.0*	-41.1*
CCOc1ncccc1C(=O)N1CCN(c2cc(Cl)ccc2C)CC1	i	0.124	20.4	14.5*	44.5*	i
O=C(COc1ccc([N+](=O)[O-])cc1)Nc1ccncc1	i	0.22	3.9	i	44.5*	-48.2*
CC1=CC(C)(C)N2C(=O)C3(SCC(=O)N3c3ccc(F)cc3)c3cc(C)cc1c32 (stereo unspecified)	i	nt	3.6	i	nt	nt
CCC(C)NCCCOc1c(C)cc(C)cc1Br (stereo unspecified)	i	0.708	-6.4	i	nt	nt
Cc1cc(Cl)nc(Cl)c1C(=O)NCc1ccc(Cl)cc1	i	nt	nt	i	nt	nt
CCCC(c1nnnn1Cc1ccc(F)cc1)N1CCN(C2CCCCC2)CC1 (stereo unspecified)	i	0.58	14.9	10.2*	36.4*	i
COc1ccc(-n2c(-c3ccc(F)cc3)cnc2SCC(=O)NCc2ccco2)cc1	i	nt	3.1	i	33.2*	i
C/C(=N\NC(N)=S)c1ccc(Cl)s1	i	3.01	-8.8	i	nt	nt
Cc1nnc(NC(=O)CSc2nnc(-c3ccccc3)n2C)s1	i	0.325	nt	i	nt	nt
Cn1c(=O)c(=O)n(C)c2cc(S(=O)(=O)N3CCN(C4CCCCC4)CC3)ccc21	i	0.465	-3.1	13.3*	105.8*	-50*
O=C(CCl)Nc1ccc(Oc2cnc3ccccc3n2)cc1	i	nt	-7.1	i	nt	nt
CCOC1=NN(c2ccc(Cl)cc2)C(=O)/C1=C\N(C)C	i	0.462	30.9	i	nt	nt
SMILES	CHT block	Cl transport mod	Rad51 HR inh	CHT allo act	CHT act confirm	HEK293 MP dye
Cc1c(OC(C)C(=O)NC2CC(C)(C)NC(C)(C)C2)ccc2c3c(c(=O)oc12)CCC3 (stereo unspecified)	i	nt	nt	6.71*	42.8*	-52.2*
COc1ccc([N+](=O)[O-])cc1C(=O)NC1CCN(Cc2ccccc2)CC1	i	nt	nt	6.87*	45.6*	-42.6*
Cc1cc(C)c2cc3c(ccn3C3OC[C@H](O)[C@H](O)[C@H]3O)cc2n1 (stereo partly specified)	i	0.198	-4.3	i	62.0*	-45.9*
CCc1ccc(N(CC(=O)NCC2CCCO2)C(=O)CCC(=O)Nc2nccs2)cc1 (stereo unspecified)	i	nt	nt	i	nt	nt
CCOc1ccc(C2=Nn3c(nnc3-c3ccco3)SC2)cc1	i	0.157	6.7	i	nt	nt
CCOC(=O)CSc1cn2c(n1)CCC2	i	1.9	nt	i	nt	nt
Cn1c(=O)c2c(nc(N3CCOCC3)n2CCSc2ncccn2)n(C)c1=O	i	0.395	2.9	8.62*	74.6*	-78.9*
O=C(Nc1ccc2nccnc2c1)c1cnccn1	i	nt	5.4	7.5*	52.9*	-58.3*
Nc1nc(N2CCN(C(=O)c3ccco3)CC2)nc2ccccc12	i	-0.551	-3.0	6.44*	57.0*	-57.9*
Cc1nnc(SCc2ccc3c(c2)OCO3)s1	i	-0.00413	0.5	i	nt	nt
Nc1ccc(Cc2ccc(N)c(O)c2)cc1O	nt	0.58	-14.2	nt	nt	nt
CCC(C)(C)NC(=O)CCCSc1nc2ccccc2[nH]1	i	-0.607	-3.4	i	nt	nt
Clc1ccc(CSc2nncn2-c2ccc3c(c2)OCCO3)cc1	i	-2.39	7.5	13.1*	4.7	i
CCCc1cc(=O)oc2c(C)c(OCC(=O)NCCCn3ccnc3)ccc12	i	nt	nt	i	43.7*	-44.3*
COc1ccc(F)cc1C(=O)C1CCCN(Cc2cccn2-c2ccccn2)C1 (stereo unspecified)	i	-0.802	nt	16.2*	58.2*	i
O=C(Nc1ncc2c(n1)-c1ccccc1CC2)c1ccc(Cl)cc1	i	-2.05	-4.9	i	nt	nt
Cc1cc(N2CCN(C)CC2)n2cc(-c3ccc(F)cc3)nc2n1	i	nt	-1.6	6.86*	39.4*	-63.8*
O=C(N/N=C/c1ccc(O)cc1)c1cc[n+](Cc2ccccc2)cc1	i	0.203	4.5	i	37.1*	-29.5*
CCOc1ccc(-c2cnc(NCc3cccc4ccccc34)n2CCOC)cc1	i	nt	nt	i	nt	nt
O=C(N/N=C/c1ccsc1)c1ccc2ccccc2n1	i	-0.561	0.4	i	nt	nt
CCC(C)(C)NC(=O)C(c1ccc(F)cc1)N(Cc1ccccc1)C(=O)c1cnccn1 (stereo unspecified)	i	0.487	18.3	i	nt	nt
CCC(C(=O)Nc1cc(C)cc(C)n1)c1ccccc1 (stereo unspecified)	i	nt	nt	i	nt	nt
COCC(=O)N(C)c1nnc(-c2cnc(C)cn2)s1	i	-0.0545	0.2	6.41*	59.1*	-54.5*
CC(C)(C)C(=O)O/N=C(\N)COc1cccc(Cl)c1	i	0.955	nt	i	nt	nt
O/N=C/c1ccnc(SCc2ccc(Cl)cc2)n1	i	-0.0617	3.9	i	nt	nt
CN(C)CCN(Cc1ccccc1)S(=O)(=O)c1ccc2c(c1)n(C)c(=O)c(=O)n2C	i	0.878	-19.1	12.1*	73.9*	-81.2*
